From ChEMBL document CHEMBL1125333, “Predictive binding of beta-carboline inverse agonists and antagonists via the CoMFA/GOLPE approach” (J Med Chem, 1992) come the findings set out here.

The target in one assay is GABA-A receptor; anion channel. Put plainly: In vitro binding affinity at benzodiazepine receptor of rat cerebral cortical membranes by [3H]diazepam displacement. In short, it runs like this: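 Rat cerebral cortex homogenised in 50 mM Tris-HCl pH 7.4, centrifuged at 20000g at 4 °C and washed three times. Membranes incubated with drug and 2 nM [3H]diazepam (final) for 120 min at 4 °C, then filtered and washed with ice-cold buffer. Nonspecific binding measured with 10 μM flunitrazepam (final). IC50 estimated from Hill plots.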
A word on the IC50: it is the midpoint of a concentration-inhibition curve. Take `CCC(C)Oc1cc2c3ccccc3nc-2c[nH]1` (configuration not stated): the IC50 was determined as 471 nM.
Still for that read-out and setting: then `c1ccc(COc2cc3c4ccccc4nc-3c[nH]2)cc1`, with more than 1000 nM; and `CC(C)(C)COc1cc2c3ccccc3nc-2c[nH]1`, with 104 nM.
Turning to `c1ccc(CNc2cc3c(cn2)[nH]c2ccccc23)cc1`, the half-maximal inhibitory concentration (IC50) was more than 1280 nM.
As to `CC(C)COc1cc2c(cn1)[nH]c1ccccc12`, the IC50 came out at 93 nM.
On the same count and under the same terms, then `CC(C)(C)C(=O)c1cc2c3ccccc3nc-2c[nH]1`, with 358 nM; and `Nc1cc2c(cn1)[nH]c1ccccc12`, with more than 25000 nM; and `CC(C)CCOc1cc2c3ccccc3nc-2c[nH]1`, with 535 nM.

A further assay is filed under the species Mus musculus. Kind of assay: Tested for convulsive activity in pentylenetetrazole injected mice. Format: functional.
Broadly, the ED50 is the dose at which the effect has come halfway, by size or by number of responders. `CCOC(=O)c1cc2c(cn1)[nH]c1ccccc12` had an ED50 of 3.2 mg/kg.
The same measure, in the same setting: as for `COc1cc2c(cn1)[nH]c1ccccc12`, the figure is 6 mg/kg.
In turn, `COC(=O)c1cc2c(cn1)[nH]c1ccccc12` [BETA-CCM] displayed an ED50 of 10 mg/kg.
On the same count and under the same terms, then `CCOc1cc2c(cn1)[nH]c1ccccc12`, with 7 mg/kg.
